Screening data deposited in PubChem BioAssay by several laboratories.
The list is not random: actives were taken first. Their share in the collection is about 0.89%.
PG9 binder: binds the HIV-1 gp120 antibody PG9; actives 0.43% (n = 360,000); AID 624416; inhibition, % at 6.7 µM; TR-FRET gp120-PG9 antibody binding; in the data active = inhibition above about 8.5%
hiPSC survival: increases survival of single human iPS cells; survival enhancement, % at 20 µM; hiPSC single-cell survival, ATPlite luminescence; 100% = ROCK inhibitor wells, 0% = DMSO; AID 602274; actives 0.044% (n = 360,000); in the data active = survival enhancement above about 18%;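 also: cells exposed to compounds for 16 hours before the ATP read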
ABCB6 inh 2: inhibitors of human ABC transporter ABCB6. Q9NP58. K562-ABCB6 porphyrin accumulation, flow cytometry, 1 h; active compounds read low. fluorescence ratio to DMSO, % at 10 µM. actives 0.19% (n = 360,000);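 active = fluorescence ratio to DMSO below 75%, the collection mean minus 3 SD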;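 also: signal is porphyrin accumulated inside mitochondria; lower ratio means ABCB6 inhibition with less porphyrin fluorescence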
Target sequence (Q9NP58 whole entry, looked up): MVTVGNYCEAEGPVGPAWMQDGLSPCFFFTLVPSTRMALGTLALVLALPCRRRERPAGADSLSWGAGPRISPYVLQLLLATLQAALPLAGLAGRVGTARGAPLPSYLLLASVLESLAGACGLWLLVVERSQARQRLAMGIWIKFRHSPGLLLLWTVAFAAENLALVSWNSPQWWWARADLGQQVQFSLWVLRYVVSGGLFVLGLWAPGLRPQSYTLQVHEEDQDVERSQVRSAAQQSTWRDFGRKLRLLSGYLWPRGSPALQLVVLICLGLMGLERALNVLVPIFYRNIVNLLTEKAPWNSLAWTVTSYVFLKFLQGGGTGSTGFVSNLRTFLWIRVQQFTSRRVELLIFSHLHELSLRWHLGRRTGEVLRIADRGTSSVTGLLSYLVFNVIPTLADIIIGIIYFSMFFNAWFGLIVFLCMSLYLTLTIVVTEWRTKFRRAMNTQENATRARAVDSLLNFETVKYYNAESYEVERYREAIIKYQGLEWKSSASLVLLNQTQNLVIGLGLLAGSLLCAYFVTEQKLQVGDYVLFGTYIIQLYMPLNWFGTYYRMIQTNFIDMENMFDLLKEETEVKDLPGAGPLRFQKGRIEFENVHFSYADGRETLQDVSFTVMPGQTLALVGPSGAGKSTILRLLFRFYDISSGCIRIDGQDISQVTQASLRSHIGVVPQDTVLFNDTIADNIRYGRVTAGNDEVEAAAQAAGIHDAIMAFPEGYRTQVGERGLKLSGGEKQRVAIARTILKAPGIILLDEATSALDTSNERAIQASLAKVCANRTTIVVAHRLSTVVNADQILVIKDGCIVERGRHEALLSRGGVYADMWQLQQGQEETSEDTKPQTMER
Arrestin-AP2 inh: blocks beta-arrestin peptide binding to AP2 adaptin; inhibition, % at 10 µM; FITC-arrestin peptide / GST-AP2 beads, flow cytometry; AP2 beta2 appendage carries R879A mutation; actives 0.31% (n = 340,000); AID 504490;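 active = inhibition above a set limit, near 3 SD of compounds lacking own fluorescence, cut at about 54% in these data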
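System: GST-tagged AP2 beta2-adaptin appendage (R879A) on 4 µm glutathione beads / Reagent: FITC-arrestin peptide, 50 nM / Detection: HyperCyt-sampled flow cytometry, FL1 channel, ex 488/em 535 nm / Timing: 12 min plus 1 h, RT / Buffer or medium: PBS plus Tween 20 (0.05%) and BSA (0.1%)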
PG9 bind confirm: PG9 antibody binding, confirmed; shares compounds with PG9 binder; TR-FRET PG9 antibody binding, biochemical; inhibition, % at 6.7 µM; actives 90% (n = 1,500); AID 651571; in the data active = inhibition above about 9%
PGV04 Ab binding: PGV04 control antibody binding, counter-screen; shares compounds with PG9 binder; inhibition, % at 6.7 µM; AID 651604; actives 95% (n = 1,500); TR-FRET PGV04 antibody-gp120 binding, biochemical; in the data active = inhibition above about 9.5%
PG9 bind DR: PG9 antibody binding, dose response | shares compounds with PG9 binder | TR-FRET PG9 antibody-gp120 binding inhibition | 95 tested, under 10 active | IC50, µM; in the data active = IC50 below about 10 µM
PGV04 binding DR: counter-screen for PG9 binders: binding to control antibody PGV04. shares compounds with PG9 binder. TR-FRET binding to control antibody PGV04. IC50, µM. actives 20% (n = 95). AID 651937
PG126 binding DR: binds control antibody PG126 in PG9 counter-screen. IC50, µM. actives 20% (n = 95). TR-FRET binding to antibody PG126, counterscreen. shares compounds with PG9 binder. AID 651939
Of the large screens only hits and unclear results are named; the others gave an inactive call (follow-up assays come after a bar, where shown). Rule as the data show it, unless noted: active = IC50 below about 9 µM; inactive = the rest.

COc1ccc(C(=O)COC(=O)c2cccc(-n3cnnn3)c2)c(OC)c1	PG9 binder 17.6 | PG9 bind confirm inactive | PGV04 Ab binding inactive
CCOC(=O)c1ccc(S(=O)(=O)N2CCC(C(=O)O)CC2)cc1	none
O=c1c2ccccc2[nH]c(=S)n1Cc1ccc2c(c1)OCO2	PG9 binder 8.6 | PG9 bind confirm 12 | PGV04 Ab binding 22
Cc1ccccc1C(=O)N[C@H](C(=O)N1CCC[C@H]1C(=O)NCc1ccccc1)c1ccccc1	none (no result: hiPSC survival, ABCB6 inh 2, Arrestin-AP2 inh)
O=C1C(=O)N(Cc2cccnc2)C(c2cccc(F)c2)/C1=C(/O)c1ccc2c(c1)OCO2 (stereo not given)	PG9 binder 21 | PG9 bind confirm 44 | PGV04 Ab binding 52
C=CCNc1cccc2c1S(=O)(=O)N[C@@H](Cc1ccccc1)CO2	none (no result: hiPSC survival, ABCB6 inh 2, Arrestin-AP2 inh)
O=C(NCC(c1ccc(F)cc1)N1CCOCC1)c1ccc(OCc2ccccc2)cc1 (stereo not given)	PG9 binder 17.2 | PG9 bind confirm 16.7 | PGV04 Ab binding 21.7
COc1ccc(C(=O)COC(=O)c2cc(=O)[nH]c3ccccc23)c(OC)c1	PG9 binder 46.1 | PG9 bind confirm 50.2 | PGV04 Ab binding 77.8
CCc1ccccc1NC(=O)c1nnn(CC(=O)Nc2cccc(C)c2C)c1N	PG9 binder 41 | PG9 bind confirm 41 | PGV04 Ab binding 48
CCCCC1=CC2=C(c3ccco3)C(=O)C(C)(OC(=O)c3ccc(OC)cc3)C(=O)C2=CN1CCCN(CC)CC (stereo not given)	none
COc1ccc(Nc2nc(N3CCCC3)c3ccccc3n2)cc1	none
COC(=O)Cc1nnn2c1[C@@H](C)[C@@H](c1ccccc1Br)O[C@@H](C)C2	none (no result: hiPSC survival, ABCB6 inh 2, Arrestin-AP2 inh)
CC(=O)Nc1ccc(S(=O)(=O)Nc2nc3ccccc3nc2Cl)cc1	PG9 binder 17 | PG9 bind confirm 25 | PGV04 Ab binding 32
Fc1ccc2nc(Nc3nc4c(F)cccc4s3)sc2c1	PG9 binder 10.8 | PG9 bind confirm 13.7 | PGV04 Ab binding 20.7
O=C(c1ccc(S(=O)(=O)NCc2ccco2)cc1)N1CCN(Cc2ccc3c(c2)OCO3)CC1	none
Cn1c(C(=O)NC2CCCCCC2)cc2c(=O)n(C)c3ccccc3c21	none
CC(C=NN=C1C(=O)Nc2ccccc21)=Cc1ccccc1	none (no result: hiPSC survival, ABCB6 inh 2, Arrestin-AP2 inh)
COc1ccc(Sc2cccc3c2S(=O)(=O)N(C2CC2)C[C@@H](COCc2ccccc2)O3)cc1OC	none (no result: hiPSC survival, ABCB6 inh 2, Arrestin-AP2 inh)
Cn1c(C(=O)NC2CCCCC2)cc2c(=O)n(C)c3ccccc3c21	PG9 binder 12 | PG9 bind confirm 15 | PGV04 Ab binding 26
CCC(=O)c1cn(CC(=O)Nc2ccccc2Cl)c2ccccc12	PG9 binder 11.3 | PG9 bind confirm 13.7 | PGV04 Ab binding 14.7
Cc1cc(Br)cn2c(Cc3cccc(F)c3)c(-c3ccc(C#N)cc3)nc12	PG9 binder 9.2 (no result: Arrestin-AP2 inh) | PG9 bind confirm 15 | PGV04 Ab binding 21
O=S(=O)(c1ccc(Br)cc1Cl)N1CCN(CCO)CC1	none
OCC1OC(C(N=Nc2ccccc2)=NNc2ccccc2)C(O)C1O (stereo not given)	none (no result: hiPSC survival, ABCB6 inh 2, Arrestin-AP2 inh)
O=C(Nc1c2c(nn1-c1ccccc1)CS(=O)(=O)C2)c1cc2ccccc2o1	none
COc1ccc(/C(O)=C2/C(=O)C(=O)N(CCN(C)C)C2c2cccnc2)cc1C (stereo not given)	PG9 binder 13 | PG9 bind confirm 22 | PGV04 Ab binding 28
O=C(NCc1ccccc1)N1CCOCC1	none
COc1ccc(-c2nsc(SCC(=O)Nc3cc(C)on3)n2)cc1	PG9 binder 42.3 | PG9 bind confirm 41.5 | PGV04 Ab binding 55.0
CCOC(=O)N1CCN(C(=O)c2ccc(S(=O)(=O)NCc3ccco3)cc2)CC1	none
COC(=O)c1cc2c(c3c4cc(F)ccc4n(S(=O)(=O)c4ccc(OC)cc4)c13)C(=O)N(Cc1ccccc1OC)C2	none (no result: hiPSC survival, ABCB6 inh 2, Arrestin-AP2 inh)
O=C(CNC(=O)c1sc2ccccc2c1Cl)NCc1ccc(F)cc1	PG9 binder 12.3 | PG9 bind confirm inactive | PGV04 Ab binding 20.7
CCSc1nnc(NC(=O)CCCOc2ccc(C)cc2)s1	PG9 binder 21 | PG9 bind confirm 13 | PGV04 Ab binding 49
CCCCOc1ccc(C(=O)Nc2ccc3c(c2)C(=O)NC3=O)cc1	PG9 binder 20.9 | PG9 bind confirm inactive | PGV04 Ab binding 11.4
O=C(NCC1CCCO1)c1c(O)c2ccccc2[nH]c1=O (stereo not given)	none
Cc1ccc(C(C)(C)C)cc1S(=O)(=O)Nc1nc2ccccc2nc1Cl	PG9 binder 13 | PG9 bind confirm 21 | PGV04 Ab binding 25
NC(=O)c1ccc(NC(=O)COC(=O)c2c[nH]c3ccccc23)cc1	PG9 binder 10 | PG9 bind confirm 8.9 | PGV04 Ab binding 16
Cc1ccc(N=Cc2ccc(O)cc2O)cc1F	PG9 binder 17 | PG9 bind confirm 11 | PGV04 Ab binding 15
CCn1c(=S)[nH]c2nc3c(cc2c1=O)CCCC3	PG9 binder 22 | PG9 bind confirm 10 | PGV04 Ab binding 9.9 | PG9 bind DR inactive | PGV04 binding DR inactive | PG126 binding DR inactive
N#CC1=C(c2ccccc2)/C(=C/c2ccccc2)OC1=O	none
CCOC(=O)C1=CCN(S(=O)(=O)c2ccc(Br)cc2)C1c1ccc(Br)cc1 (stereo not given)	none (no result: hiPSC survival, ABCB6 inh 2, Arrestin-AP2 inh)
CC(=O)OC[C@H]1O[C@H](C#Cc2ccc(C(C)(C)C)cc2)C=C[C@H]1OC(=O)Nc1ccccc1	none (no result: hiPSC survival, ABCB6 inh 2, Arrestin-AP2 inh)
CCOC(=O)N1CCN(C(=O)CSCc2ccc(C)cc2)CC1	none
COC(=O)c1cc(NC(=O)c2ccc(-c3ccccc3)cc2)ccc1Cl	PG9 binder 10 | PG9 bind confirm 13 | PGV04 Ab binding 22
